Three molecules from ChEMBL document CHEMBL4673384, “Studying Histone Deacetylase Inhibition and Apoptosis Induction of Psammaplin A Monomers with Modified Thiol Group” (ACS Med Chem Lett, 2021) can be followed below.

Active and inactive are the calls of the source. No cut-off for these calls is given here.

Series [1] in a line: Antiproliferative activity against mouse LL/2 cells assessed as cell growth inhibition incubated for 96 hrs by MTT assay. The series is classed as functional, Lewis lung carcinoma. A general note: Tetrazolium assays rely on reduction of a dye to a coloured formazan, in cell work by metabolically active cells.
The target in series [2] is T1, Histone deacetylase 2 (Homo sapiens, UniProt Q92769). Put plainly: Inhibition of HDAC2 in human HL-60 cells assessed as increase in Ac-H3 level at 0.5 to 8 uM incubated for 24 hrs by Western blot analysis. The conditions noted are these: dose 0.5-8 µM. Format: cell-based. The essentials: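 Compound given to HL-60 cells for 24 h at the stated concentrations, then lysed. Acetyl-histone H3 and acetyl-α-tubulin levels were read by Western blot, with total H3, α-tubulin or β-actin as references.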
T1 sequence (Q92769 whole entry): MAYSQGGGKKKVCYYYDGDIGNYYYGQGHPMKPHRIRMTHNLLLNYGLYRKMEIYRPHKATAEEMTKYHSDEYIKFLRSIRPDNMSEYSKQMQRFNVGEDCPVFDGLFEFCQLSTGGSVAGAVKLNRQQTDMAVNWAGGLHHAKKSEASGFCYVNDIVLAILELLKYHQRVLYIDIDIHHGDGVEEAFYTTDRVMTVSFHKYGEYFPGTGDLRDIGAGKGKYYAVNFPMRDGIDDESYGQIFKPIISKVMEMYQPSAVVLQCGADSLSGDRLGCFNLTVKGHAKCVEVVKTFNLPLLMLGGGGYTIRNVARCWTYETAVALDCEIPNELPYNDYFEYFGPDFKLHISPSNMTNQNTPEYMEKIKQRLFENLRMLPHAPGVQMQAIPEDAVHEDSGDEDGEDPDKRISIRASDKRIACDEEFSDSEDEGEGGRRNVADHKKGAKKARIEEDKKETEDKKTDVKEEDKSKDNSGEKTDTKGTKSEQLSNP
For orientation: In western blotting, separated proteins are transferred to a membrane and probed.

For series [3], the target named is Histone deacetylase 3/Nuclear receptor corepressor 2 (HDAC3/NCoR2) (Homo sapiens, UniProt O15379). As to the kind of experiment: Inhibition of C-terminal His-tagged recombinant human HDAC3 (1 to 428 residues)/N-terminal GST-tagged recombinant human NCoR2 (395 to 489 residues) co-expressed in baculovirus infected Sf9 cells using Boc-Lys(Ac)-AMC as substrate preincubated for 15 mins followed by substrate addition and measured after 60 mins by fluorescence based assay.
Histone deacetylase 3/Nuclear receptor corepressor 2 (HDAC3/NCoR2), sequence (O15379 whole entry, the tested form may be a part): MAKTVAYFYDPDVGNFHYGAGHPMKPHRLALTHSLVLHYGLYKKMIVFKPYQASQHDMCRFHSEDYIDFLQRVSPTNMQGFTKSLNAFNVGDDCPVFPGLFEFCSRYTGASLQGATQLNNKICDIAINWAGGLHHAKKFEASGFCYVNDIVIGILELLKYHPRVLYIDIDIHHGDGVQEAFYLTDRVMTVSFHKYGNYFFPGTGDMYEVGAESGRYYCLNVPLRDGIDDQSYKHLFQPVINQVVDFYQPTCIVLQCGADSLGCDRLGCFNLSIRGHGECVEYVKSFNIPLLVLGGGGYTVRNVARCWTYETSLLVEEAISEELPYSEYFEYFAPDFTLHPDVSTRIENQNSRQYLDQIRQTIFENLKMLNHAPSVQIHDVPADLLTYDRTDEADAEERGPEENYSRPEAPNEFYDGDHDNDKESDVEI
Histone deacetylase 3/Nuclear receptor corepressor 2 (HDAC3/NCoR2), sequence (Q9Y618 whole entry, further chain, the tested form may be a part): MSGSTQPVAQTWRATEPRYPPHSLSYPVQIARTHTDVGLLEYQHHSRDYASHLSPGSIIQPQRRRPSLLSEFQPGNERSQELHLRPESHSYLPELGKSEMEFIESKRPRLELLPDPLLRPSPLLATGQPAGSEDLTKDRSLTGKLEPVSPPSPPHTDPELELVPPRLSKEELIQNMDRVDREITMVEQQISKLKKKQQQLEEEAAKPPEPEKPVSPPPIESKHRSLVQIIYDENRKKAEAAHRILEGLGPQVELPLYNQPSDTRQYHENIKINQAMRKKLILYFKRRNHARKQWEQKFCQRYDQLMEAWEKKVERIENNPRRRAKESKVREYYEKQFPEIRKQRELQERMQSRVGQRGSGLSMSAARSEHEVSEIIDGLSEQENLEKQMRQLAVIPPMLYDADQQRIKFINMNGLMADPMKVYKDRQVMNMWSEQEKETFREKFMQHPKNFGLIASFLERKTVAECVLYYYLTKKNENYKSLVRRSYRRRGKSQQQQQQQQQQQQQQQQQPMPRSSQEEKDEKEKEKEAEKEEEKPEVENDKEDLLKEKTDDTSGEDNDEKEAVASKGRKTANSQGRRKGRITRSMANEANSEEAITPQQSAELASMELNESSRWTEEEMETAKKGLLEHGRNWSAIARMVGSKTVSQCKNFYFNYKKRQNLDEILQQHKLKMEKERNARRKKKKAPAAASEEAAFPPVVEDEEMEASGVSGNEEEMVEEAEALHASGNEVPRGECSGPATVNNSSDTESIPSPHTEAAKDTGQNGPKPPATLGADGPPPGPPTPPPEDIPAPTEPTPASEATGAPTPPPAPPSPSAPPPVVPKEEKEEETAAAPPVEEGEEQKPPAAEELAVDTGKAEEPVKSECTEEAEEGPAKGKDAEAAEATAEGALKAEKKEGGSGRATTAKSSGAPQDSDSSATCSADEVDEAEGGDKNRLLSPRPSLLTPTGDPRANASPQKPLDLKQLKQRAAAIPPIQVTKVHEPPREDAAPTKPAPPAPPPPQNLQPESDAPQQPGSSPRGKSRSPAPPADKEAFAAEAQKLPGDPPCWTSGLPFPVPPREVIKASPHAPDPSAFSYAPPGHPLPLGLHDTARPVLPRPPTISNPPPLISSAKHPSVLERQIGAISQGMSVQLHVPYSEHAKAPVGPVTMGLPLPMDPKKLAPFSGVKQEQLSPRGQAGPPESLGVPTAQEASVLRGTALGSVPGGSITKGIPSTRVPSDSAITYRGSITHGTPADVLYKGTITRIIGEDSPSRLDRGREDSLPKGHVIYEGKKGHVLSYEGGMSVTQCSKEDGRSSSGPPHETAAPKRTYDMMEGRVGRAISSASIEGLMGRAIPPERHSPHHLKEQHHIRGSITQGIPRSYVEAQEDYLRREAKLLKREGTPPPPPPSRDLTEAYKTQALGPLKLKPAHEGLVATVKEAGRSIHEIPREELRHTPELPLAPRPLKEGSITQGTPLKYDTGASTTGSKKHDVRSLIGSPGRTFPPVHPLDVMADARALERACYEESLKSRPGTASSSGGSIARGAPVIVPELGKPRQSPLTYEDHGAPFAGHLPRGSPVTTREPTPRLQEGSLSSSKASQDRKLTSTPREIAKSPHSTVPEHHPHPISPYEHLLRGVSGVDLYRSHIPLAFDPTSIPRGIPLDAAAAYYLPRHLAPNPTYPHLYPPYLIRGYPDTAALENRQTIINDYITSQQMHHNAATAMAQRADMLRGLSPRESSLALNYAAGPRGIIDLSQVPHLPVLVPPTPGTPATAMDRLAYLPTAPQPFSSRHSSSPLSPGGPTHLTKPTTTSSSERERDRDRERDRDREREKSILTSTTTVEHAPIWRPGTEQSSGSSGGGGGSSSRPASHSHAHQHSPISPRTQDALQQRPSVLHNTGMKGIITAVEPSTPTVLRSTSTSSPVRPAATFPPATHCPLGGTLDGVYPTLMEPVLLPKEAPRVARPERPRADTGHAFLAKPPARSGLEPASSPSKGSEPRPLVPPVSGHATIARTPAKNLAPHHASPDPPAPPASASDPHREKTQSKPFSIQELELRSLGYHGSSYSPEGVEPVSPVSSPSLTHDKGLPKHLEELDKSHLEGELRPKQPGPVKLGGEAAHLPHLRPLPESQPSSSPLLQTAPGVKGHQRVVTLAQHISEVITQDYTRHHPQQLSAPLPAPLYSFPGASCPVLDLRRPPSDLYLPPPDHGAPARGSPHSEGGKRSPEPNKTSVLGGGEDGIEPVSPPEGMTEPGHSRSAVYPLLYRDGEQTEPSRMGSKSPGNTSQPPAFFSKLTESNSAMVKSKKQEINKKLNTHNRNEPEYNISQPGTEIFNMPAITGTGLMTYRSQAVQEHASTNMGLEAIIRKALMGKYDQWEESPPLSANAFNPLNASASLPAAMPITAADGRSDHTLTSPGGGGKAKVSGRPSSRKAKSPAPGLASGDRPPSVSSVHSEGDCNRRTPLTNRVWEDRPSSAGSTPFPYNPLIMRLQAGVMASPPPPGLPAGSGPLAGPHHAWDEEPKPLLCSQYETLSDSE

Series [4] has as its target T1, Histone deacetylase 2. Put plainly: Inhibition of recombinant full length C-terminal FLAG-tagged human HDAC2 expressed in baculovirus infected Sf9 cells using Boc-Lys(Ac)-AMC as substrate preincubated for 15 mins followed by substrate addition and measured after 60 mins by fluorescence based assay.
Series [5] has as its target T2, Protein deacetylase HDAC6 (Homo sapiens, UniProt Q9UBN7).
T2 sequence (Q9UBN7 whole entry): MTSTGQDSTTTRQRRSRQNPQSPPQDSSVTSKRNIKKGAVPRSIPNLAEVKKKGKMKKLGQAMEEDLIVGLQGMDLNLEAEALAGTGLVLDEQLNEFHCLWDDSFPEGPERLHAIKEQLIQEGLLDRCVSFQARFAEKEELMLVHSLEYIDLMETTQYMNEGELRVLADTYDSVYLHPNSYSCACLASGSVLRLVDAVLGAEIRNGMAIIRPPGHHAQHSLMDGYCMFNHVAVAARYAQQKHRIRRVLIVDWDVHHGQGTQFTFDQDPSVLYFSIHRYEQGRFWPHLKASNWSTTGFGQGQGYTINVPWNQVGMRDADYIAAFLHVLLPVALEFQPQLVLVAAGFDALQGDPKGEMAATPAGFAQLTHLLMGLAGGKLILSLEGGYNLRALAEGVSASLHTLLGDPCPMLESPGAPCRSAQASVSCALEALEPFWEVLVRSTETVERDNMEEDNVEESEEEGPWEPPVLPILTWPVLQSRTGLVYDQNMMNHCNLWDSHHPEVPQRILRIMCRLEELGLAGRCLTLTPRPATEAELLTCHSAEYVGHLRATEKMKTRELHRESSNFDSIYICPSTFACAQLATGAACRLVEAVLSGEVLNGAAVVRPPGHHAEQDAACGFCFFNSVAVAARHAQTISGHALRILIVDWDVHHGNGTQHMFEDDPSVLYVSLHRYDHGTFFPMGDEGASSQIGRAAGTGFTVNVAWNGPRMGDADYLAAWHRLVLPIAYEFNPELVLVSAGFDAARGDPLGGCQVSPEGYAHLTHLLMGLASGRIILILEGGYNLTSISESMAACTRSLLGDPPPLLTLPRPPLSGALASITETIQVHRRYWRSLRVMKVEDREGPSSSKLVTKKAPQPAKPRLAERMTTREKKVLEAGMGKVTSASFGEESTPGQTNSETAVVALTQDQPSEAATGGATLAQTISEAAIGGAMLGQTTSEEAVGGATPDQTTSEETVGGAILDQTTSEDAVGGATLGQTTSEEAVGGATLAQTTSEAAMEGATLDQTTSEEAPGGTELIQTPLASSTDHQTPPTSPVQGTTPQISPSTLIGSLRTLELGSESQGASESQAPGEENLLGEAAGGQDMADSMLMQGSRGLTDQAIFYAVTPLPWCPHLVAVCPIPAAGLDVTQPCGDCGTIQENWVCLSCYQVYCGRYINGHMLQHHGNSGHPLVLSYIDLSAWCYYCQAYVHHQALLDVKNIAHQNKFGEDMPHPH
As to the kind of experiment: Inhibition of recombinant full length C-terminal FLAG-tagged human HDAC6 expressed in baculovirus infected Sf9 cells using Boc-Lys(Ac)-AMC as substrate preincubated for 15 mins followed by substrate addition and measured after 60 mins by fluorescence based assay.

Series [6] in a line: Antitumor activity against mouse LL/2 cells inoculated in C57BL/6J mouse assessed as reduction of tumor weight at 25 mg/kg, ip administered for 12 days measured at day 14 (reference value: 0.98 +/- 0.07 g). The series is classed as functional, Lewis lung carcinoma. The conditions noted are these: time 12 day.
The subject of series [7] is HL-60. As to the kind of experiment: Induction of apoptosis in human HL-60 cells assessed as cleavage of PARP at 0.5 to 8 uM after 24 hrs Western blot analysis. The series is classed as functional, cell-based. Conditions: dose 0.5-8 µM. The essentials:
(§1)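 HL-60 cells were treated for 24 h at the indicated concentrations, then analysed by Western blot. Blots were probed for cleavage of PARP and caspase-3, -8 and -9. Ac-H3, Ac-α-tubulin and β-actin were also detected, with β-actin as the loading reference.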

Series [8] has as its system HL-60. Put plainly: Growth inhibition of human HL-60 cells after 72 hrs by trypan blue dye based assay. The series is classed as functional. The conditions noted are these: for GI50: Homo sapiens, HL-60. A digest of the protocol:
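HL-60 leukemia cells were exposed to compound for 72 h. Growth inhibition is reported as IG50 (half the growth inhibition concentration), as means plus SD of three independent experiments.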

Series [9] relates to MCF7. As to the kind of experiment: Antiproliferative activity against human MCF7 cells assessed as cell growth inhibition incubated for 96 hrs by MTT assay. The series is classed as functional.
The nature of series [10]: Antitumor activity against mouse LL/2 cells inoculated in C57BL/6J mouse assessed as tumor growth inhibition at 25 mg/kg, ip administered for 12 days. The series is classed as functional, Lewis lung carcinoma. Details: scale not given: the % may be the effect or the level left. The conditions noted are these: time 12 day.
The nature of series [11]: Toxicity in mouse LL/2 cells inoculated C57BL/6J mouse assessed as effect on body weight by measuring initial body weight at 25 mg/kg, ip administered for 12 days measured for every 2 days (reference value: 18.4 +/- 0.4 g). Format: organism-based. Conditions: in vivo, 288 h, time 12 day.
Series [12] is described as follows: Toxicity in mouse LL/2 cells inoculated C57BL/6J mouse assessed as effect on body weight by measuring end body weight at 25 mg/kg, ip administered for 12 days and measured for every 2 days (reference value: 18.1 +/- 0.2 g). The series is classed as organism-based. The conditions noted are these: in vivo, 288 h, time 12 day.
For series [13], the system named is HL-60. Put plainly: Induction of apoptosis in human HL-60 cells assessed as viable cells at 4 uM incubated for 24 hrs by propidium iodide and annexin-V FITC staining based FACS analysis (reference value: 92.05 %). Format: functional. Conditions: read-out: Activity. In general terms: A flow cytometer gives signals particle by particle.
The subject of series [14] is HL-60. Put plainly: Induction of apoptosis in human HL-60 cells assessed as cleavage of caspase-9 at 0.5 to 8 uM after 24 hrs Western blot analysis. The series is classed as functional, cell-based. The conditions noted are these: dose 0.5-8 µM. A digest of the protocol: as §1
Series [15] deals with Histone deacetylase 1 (Homo sapiens, UniProt Q13547). Put plainly: Inhibition of recombinant full length C-terminal FLAG/His-tagged human HDAC1 expressed in baculovirus infected Sf9 cells using Boc-Lys(Ac)-AMC as substrate preincubated for 15 mins followed by substrate addition and measured after 60 mins by fluorescence based assay.
Histone deacetylase 1, sequence (Q13547 whole entry): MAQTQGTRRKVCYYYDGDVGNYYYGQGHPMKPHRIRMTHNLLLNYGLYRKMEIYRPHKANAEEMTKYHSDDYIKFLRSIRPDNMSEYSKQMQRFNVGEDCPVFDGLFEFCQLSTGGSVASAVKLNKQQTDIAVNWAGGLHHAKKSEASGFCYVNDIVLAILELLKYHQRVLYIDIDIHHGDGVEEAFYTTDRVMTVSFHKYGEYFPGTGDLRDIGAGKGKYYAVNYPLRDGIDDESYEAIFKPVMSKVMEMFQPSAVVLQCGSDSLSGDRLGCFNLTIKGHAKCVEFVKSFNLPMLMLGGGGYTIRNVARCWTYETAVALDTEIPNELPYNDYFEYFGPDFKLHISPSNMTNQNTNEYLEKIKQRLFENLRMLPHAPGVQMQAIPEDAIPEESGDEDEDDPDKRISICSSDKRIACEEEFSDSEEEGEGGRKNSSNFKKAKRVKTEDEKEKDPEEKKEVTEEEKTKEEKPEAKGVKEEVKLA
The subject of series [16] is A549. Put plainly: Antiproliferative activity against human A549 cells assessed as cell growth inhibition incubated for 96 hrs by MTT assay. The series is classed as functional.
Series [17] concerns HCT-116. Put plainly: Antiproliferative activity against human HCT-116 cells assessed as cell growth inhibition incubated for 96 hrs by MTT assay. Format: functional.

One may read the IC50 as the point on the concentration scale where inhibition reaches its midpoint. The term GI50 denotes the concentration at which growth is held to half of that of the control. Consider `O=C(NCCS)/C(Cc1ccc(O)c(Br)c1)=N/O`, for which the IG50 in [1] was determined as 3.9 µM; in series [9], 17 µM; in [16], 10.7 µM; in series [17], 5.9 µM. For the same molecule, in [2], the inhibition result was “Active”. The concentration for half-maximal inhibition (IC50) worked out at 120 nM in series [3], 210 nM in series [4], 960 nM in series [5] and 52 nM in series [15]. For the same molecule, the Activity in series [6] amounted to 0.48 g; in [10] it was 55.99%; in [11] it was 18.5 g; in series [12] it was 18.3 g. Further, the outcome in series [7] and in series [14] was Active. The molecule also displayed a GI50 in series [8] of 680 nM. Besides, the viability at 4 µM in [13] was determined as 93.3%.

`O=C(NCCSSCCNC(=O)/C(Cc1ccc(O)c(Br)c1)=N/O)/C(Cc1ccc(O)c(Br)c1)=N/O` [PSAMMAPLIN A]: the IG50 in series [1] was 2.64 µM; in series [9], 4.14 µM; in series [16], 2.9 µM; in series [17], 2.3 µM. Further, the inhibition entry in series [2] is “Active”. The 50% inhibitory concentration (IC50) in series [3] is 12.4 nM; in [4] it was 33 nM; in [5], 311 nM; in series [15], 8 nM. The Activity in series [6] is on record as 0.34 g; in [10], 66.04%; in series [11], 18.2 g; in [12], 18.4 g. The result in series [7] and in series [14] was Active. This molecule came in with a GI50 in series [8] of 370 nM. Besides, in [13], the viability at 4 µM was 66.2%.

In the case of `O=C(CCNC(=O)/C(Cc1ccc(O)c(Br)c1)=N/O)NO`, the IG50 in series [1] was 5 µM; in series [8] it was 0.57 µM; in series [9] it was 1.09 µM; in [16], 1.1 µM; in [17], 0.9 µM. In addition, the half-inhibitory concentration (IC50) in series [3] was 20 nM; in series [4], 33 nM; in [5], 96 nM; in [15], 18 nM. Further, the Activity in [6] is reported as 0.45 g; in series [10], 54.68%; in series [11], 18.9 g; in series [12], 18.4 g.
